pEC50: −log10 of the molar value. ≈ marks a conversion by molar mass, not a printed value.
Experiments:
[1] = biological target: T1, Hexokinase-4 (Homo sapiens, UniProt P35557); test: Activation of human recombinant Glucokinase measured over 5 mins by G6-PD coupled assay in presence of 5 mM glucose
T1 sequence (P35557 whole entry): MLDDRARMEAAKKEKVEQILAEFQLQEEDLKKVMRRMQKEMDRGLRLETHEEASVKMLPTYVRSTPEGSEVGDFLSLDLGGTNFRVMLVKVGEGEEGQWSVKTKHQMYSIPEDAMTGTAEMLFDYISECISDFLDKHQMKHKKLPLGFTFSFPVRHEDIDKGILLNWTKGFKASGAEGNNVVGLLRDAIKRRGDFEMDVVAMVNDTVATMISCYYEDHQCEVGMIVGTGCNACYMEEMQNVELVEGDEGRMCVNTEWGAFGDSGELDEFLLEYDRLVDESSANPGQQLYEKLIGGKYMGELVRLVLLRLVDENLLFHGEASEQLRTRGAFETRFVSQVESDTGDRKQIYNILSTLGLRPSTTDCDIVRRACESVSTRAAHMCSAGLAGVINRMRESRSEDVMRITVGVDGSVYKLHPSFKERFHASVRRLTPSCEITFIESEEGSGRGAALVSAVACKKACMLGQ
Method in brief: (§1)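 Recombinant human GK; glucose held at 5 mM for EC₅₀ determination; run in duplicate (n = 2).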

[2] = Drug metabolism in human liver microsomes assessed as compound turnover at 1 uM after 30 mins; format: ADME; conditions: read-out: Drug metabolism
Method in brief: (§2)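 Test compound at 1 μM initial concentration was incubated with 0.25 mg/mL rat or human liver microsomes for 30 min at 37 °C; percent turnover is the percentage of parent metabolized.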

[3] = Drug metabolism in rat liver microsomes assessed as compound turnover at 1 uM after 30 mins; format: ADME; conditions: read-out: Drug metabolism; method in brief: as §2
[4] = tested on: Mus musculus; test: Antidiabetic activity in C57Bl/6 mouse assessed as reduction in blood glucose AUC at 10 mg/kg, po administered 30 mins prior glucose challenge by oral glucose tolerance test; format: functional; parameters: scale not given: the % may be the effect or the level left
Method in brief: (§3)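 Oral dose–response OGTT in C57Bl/6 mice at 3, 10 and 30 mg/kg; blood glucose area-under-curve assessed; significance versus vehicle by two-way ANOVA.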

[5] = Volume of distribution at steady state in rat at 1 mg/kg, iv; format: ADME, organism-based; parameters: dose 1 mg/kg, route intravenous; conditions: in vivo, read-out: Vdss
Method in brief: (§4)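 Rats: IV dose 1 mg/kg, n = 3; PO dose 10 mg/kg, n = 3.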

[6] = Oral bioavailability in rat at 10 mg/kg; format: ADME, organism-based; conditions: in vivo; method in brief: as §4
[7] = Half life in mouse at 1 mg/kg, iv; format: ADME, organism-based; parameters: dose 1 mg/kg, route intravenous; conditions: in vivo
Method in brief: (§5)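 Mice: IV dose 1 mg/kg, n = 3; PO dose 10 mg/kg, n = 3.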

[8] = Clearance in mouse at 1 mg/kg, iv; format: ADME, organism-based; parameters: dose 1 mg/kg, route intravenous; conditions: in vivo; method in brief: as §5
[9] = AUC in mouse at 10 mg/kg, po; format: ADME, organism-based; parameters: dose 10 mg/kg, route oral; conditions: plasma; method in brief: as §5
[10] = Half life in rat at 1 mg/kg, iv; format: ADME, organism-based; parameters: dose 1 mg/kg, route intravenous; conditions: in vivo; method in brief: as §4
[11] = Solubility of the compound in PBS buffer at 7.4; format: physicochemical; conditions: pH 7.4
[12] = Drug metabolism in human primary hepatocytes; format: ADME, cell-based, Hepatocyte; conditions: read-out: Drug metabolism
[13] = Oral bioavailability in mouse at 10 mg/kg; format: ADME, organism-based; conditions: in vivo; method in brief: as §5
[14] = tested on: Mus musculus; test: Antidiabetic activity in C57Bl/6 mouse assessed as reduction in plasma glucose level at 30 mg/kg, po administered 30 mins prior glucose challenge measured 1.5 to 2 hrs post dose by oral glucose tolerance test; format: functional; method in brief: as §3
[15] = Volume of distribution at steady state in mouse at 1 mg/kg, iv; format: ADME, organism-based; parameters: dose 1 mg/kg, route intravenous; conditions: in vivo, read-out: Vdss; method in brief: as §5
[16] = AUC in rat at 10 mg/kg, po; format: ADME, organism-based; parameters: dose 10 mg/kg, route oral; conditions: plasma; method in brief: as §4
[17] = tested on: Mus musculus; test: Antidiabetic activity in C57Bl/6 mouse assessed as reduction in blood glucose AUC at 3 mg/kg, po administered 30 mins prior glucose challenge by oral glucose tolerance test; format: functional; parameters: scale not given: the % may be the effect or the level left; method in brief: as §3
[18] = Clearance in rat at 1 mg/kg, iv; format: ADME, organism-based; parameters: dose 1 mg/kg, route intravenous; conditions: in vivo; method in brief: as §4
[19] = Permeability across pig LLC-PK cells; format: ADME, cell-based, Sus scrofa; conditions: LLC-PK1, read-out: permeability
[20] = AUC in rat at 2 mg/kg, po; format: ADME, organism-based; parameters: dose 2 mg/kg, route oral; conditions: plasma
[21] = Plasma protein binding in mouse; format: ADME; conditions: read-out: PPB (converted)
[22] = tested on: Mus musculus; test: Hypoglycemic activity in fed C57Bl/6 mouse assessed as change in blood glucose level at 10 to 30 mg/kg, po followed by food withdrawal for 4 hrs measured 30 to 240 mins post dose by normoglycemic glucose lowering test; format: ADME, organism-based; parameters: route oral; conditions: in vivo
Method in brief: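 Fed male C57Bl/6 mice dosed orally with vehicle or compound (10 or 30 mg/kg) without glucose challenge, then food removed for 4 h; blood glucose sampled at various time points; two-way ANOVA versus vehicle.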

[23] = Half life in dog at 0.5 mg/kg, iv; conditions: in vivo
[24] = AUC in mouse at 5 mg/kg, po; format: ADME, organism-based; parameters: dose 5 mg/kg, route oral; conditions: plasma
[25] = biological target: T1, Hexokinase-4; test: Activation of human recombinant Glucokinase measured over 5 mins by G6-PD coupled assay in presence of 5 mM glucose and 4% HSA; method in brief: as §1
[26] = tested on: Mus musculus; test: Antidiabetic activity in fasted ob/ob mouse assessed as reduction in blood glucose AUC at 10 mg/kg, po administered 30 mins prior glucose challenge by oral glucose tolerance test relative to control; format: functional; parameters: scale not given: the % may be the effect or the level left
Method in brief: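 OGTT in fasted ob/ob mice with oral doses of 0.3, 1, 3 and 10 mg/kg; blood glucose AUC compared to vehicle by two-way ANOVA.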

[27] = Clearance in rat at 0.5 mg/kg, iv; format: ADME, organism-based; parameters: dose 0.5 mg/kg, route intravenous; conditions: in vivo
[28] = Volume of distribution at steady state in rat at 0.5 mg/kg, iv; format: ADME, organism-based; parameters: dose 0.5 mg/kg, route intravenous; conditions: in vivo, read-out: Vdss
[29] = Oral bioavailability in rat at 2 mg/kg; format: ADME, organism-based; conditions: in vivo
[30] = Plasma protein binding in rat; format: ADME, cell-free; conditions: read-out: PPB
[31] = Oral bioavailability in mouse at 5 mg/kg; format: ADME, organism-based; conditions: in vivo
[32] = Half life in rat at 0.5 mg/kg, iv; format: ADME, organism-based; parameters: dose 0.5 mg/kg, route intravenous; conditions: in vivo
[33] = tested on: Canis familiaris; test: Clearance in dog at 0.5 mg/kg, iv; conditions: in vivo
[34] = Plasma protein binding in human; format: ADME, cell-free; conditions: read-out: PPB (converted)
[35] = tested on: Canis familiaris; test: Oral bioavailability in dog at 2 mg/kg; conditions: in vivo
[36] = tested on: Canis familiaris; test: AUC in dog at 2 mg/kg, po; conditions: in vivo
[37] = Volume of distribution at steady state in dog at 0.5 mg/kg, iv; conditions: in vivo, read-out: Vdss

| Structure (SMILES) | pEC50 [1] | metabolised at 0.5 h, 1 µM [2] [%] | metabolised at 0.5 h, 1 µM [3] [%] | further results |
| --- | --- | --- | --- | --- |
| CCn1nc(COC)cc1Oc1cc(CC2CCOCC2)cnc1NC(=O)NC | 6.09 | – | – | – |
| CCc1ncccc1Oc1cc(CC(C)C)cnc1NC(=O)NC | 6.92 | 56 | 95 | – |
| CCOCCc1cnc(NC(=O)NC)c(Oc2cccnc2CC)c1 | 6.23 | 21 | 76 | – |
| CCc1ncccc1Oc1cc(CCCOC)cnc1NC(=O)NC | 6.36 | – | – | – |
| CCc1ncccc1Oc1cc(CCCCOC)cnc1NC(=O)NC | 6.96 | 23 | 41 | – |
| CCc1ncccc1Oc1cc(CCO)cnc1NC(=O)NC | 5.80 | 10 | 10 | – |
| CCc1ncccc1Oc1cc(CCCCO)cnc1NC(=O)NC | 6.46 | 20 | 33 | – |
| CCc1ncccc1Oc1cc(CCCC(C)(C)O)cnc1NC(=O)NC | 6.96 | 31 | 17 | – |
| CCc1ncccc1Oc1cc(CC2CCCCC2)cnc1NC(=O)NC | 7.85 | 99 | 95 | – |
| CCc1ncccc1Oc1cc(CC2CCOCC2)cnc1NC(=O)NC | 6.54 | – | – | – |
| CCn1nccc1Oc1cc(CCCCOC)cnc1NC(=O)NC | 6.34 | 10 | 31 | – |
| CCn1nccc1Oc1cc(CCCC(C)(C)O)cnc1NC(=O)NC | 6.43 | 10 | 10 | – |
| CCn1nccc1Oc1cc(CC2CCOCC2)cnc1NC(=O)NC | 6.46 | 10 | 25 | Activity [4]: 32%; Vd [5]: 0.8 L/kg; bioavailability [6]: 19%; half-life [7]: 0.72 h; clearance [8]: 28.3 mL/min/kg; AUC [9]: 13.3 µM·h; half-life [10]: 0.41 h; solubility [11]: 718 µg/mL (≈ 2000 µM); metabolised [12]: 15%; bioavailability [13]: 81%; Activity [14]: 77 mg/dL; Vd [15]: 1.5 L/kg; AUC [16]: 3.51 µM·h; Activity [17]: 15%; clearance [18]: 25 mL/min/kg |
| CCn1nccc1Oc1cc(C(O)C2CCOCC2)cnc1NC(=O)NC (centres undefined) | 4.77 | – | – | – |
| CCn1nccc1Oc1cc(CN2CCOCC2)cnc1NC(=O)NC | 5.10 | – | – | – |
| CCn1nccc1Oc1cc(C[C@H]2CCO[C@H](COC)C2)cnc1NC(=O)NC | 6.31 | – | – | – |
| CCn1nccc1Oc1cc(C[C@@H]2CCO[C@@H](COC)C2)cnc1NC(=O)NC | 6.46 | – | – | – |
| CNC(=O)Nc1ncc(CC2CCOCC2)cc1Oc1ccnn1C(C)C | 5.56 | – | – | – |
| CCn1nccc1Oc1cc(C[C@H]2CC[C@H](O)CC2)cnc1NC(=O)NC | 7.17 | – | – | – |
| CCn1nccc1Oc1cc(C[C@H]2CC[C@@H](O)CC2)cnc1NC(=O)NC | 6.92 | – | – | – |
| CCn1nccc1Oc1cc(C[C@H]2CC[C@](C)(O)CC2)cnc1NC(=O)NC | 6.96 | – | – | – |
| CCn1nccc1Oc1cc(C[C@H]2CC[C@@](C)(O)CC2)cnc1NC(=O)NC | 7.01 | – | – | – |
| CCn1nccc1Oc1cc(C[C@H]2C[C@@H](O)C2)cnc1NC(=O)NC | 6.28 | – | – | – |
| CCn1nccc1Oc1cc(C[C@H]2C[C@H](O)C2)cnc1NC(=O)NC | 6.30 | – | – | – |
| CCn1nccc1Oc1cc(C[C@H]2C[C@@](C)(O)C2)cnc1NC(=O)NC | 6.15 | – | – | – |
| CCn1nccc1Oc1cc(C[C@H]2C[C@](C)(O)C2)cnc1NC(=O)NC | – | – | – | Papp [19]: 32.4 ×10⁻⁶ cm/s; AUC [20]: 0.39 µM·h; fraction unbound [21]: 0.44; Activity [22]: Non-toxic; half-life [23]: 5.5 h; AUC [24]: 6.84 µM·h; pEC50 [25]: 6.55; Activity [26]: 43%; clearance [27]: 26.7 mL/min/kg; Vd [28]: 0.8 L/kg; bioavailability [29]: 9%; fraction unbound [30]: 0.5; bioavailability [31]: 44%; half-life [32]: 2 h; CL [33]: 10.7 mL/min/kg; fraction unbound [34]: 0.44; F [35]: 72%; AUC [36]: 6.4 µM·h; Vd [37]: 2.2 L/kg |

— ChEMBL document CHEMBL3351938, “C5-Alkyl-2-methylurea-Substituted Pyridines as a New Class of Glucokinase Activators” (ACS Med Chem Lett, 2014)
